Laboratory results taken from ChEMBL document CHEMBL1153363, “Structure-activity relationships for a series of quinoline-based compounds active against replicating and nonreplicating Mycobacterium tuberculosis” (J Med Chem, 2009).
In brackets after ≈: the same amount, converted by molar mass.

What was measured:
[1] = system: Mycobacterium tuberculosis; test: Antitubercular activity against non replicating persistent form of Mycobacterium tuberculosis H37Rv ATCC 27294 after 10 days by LORA; assay type: functional; details: 240 h
How it was run: (§1)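 Recombinant H37Rv (pFCA-luxAB, V. harveyi luciferase, acetamidase promoter), low-oxygen adapted in fermentor, washed in PBS, stored at -80 °C. About 10⁵ cfu/mL of thawed cells exposed to two-fold serial dilutions in 7H12, 10 days anaerobic at 37 °C. Luminescence read after 28 h aerobic recovery (5% CO₂). MIC = lowest concentration preventing recovery (90% reduction versus untreated), read graphically.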

[2] = system: Mycobacterium tuberculosis; test: Antitubercular activity against replicating form of Mycobacterium tuberculosis H37Rv ATCC 27294 after 7 days by microplate alamar blue assay; assay type: functional; details: 168 h
How it was run: (§2)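 12.8 mM DMSO stocks; two-fold dilutions in Middlebrook 7H12 broth, final 128 to 0.5 µM. Inoculum 2 × 10⁵ cfu/mL, 37 °C. On day 7, Tween 80 plus Alamar Blue added; fluorescence read (ex 530/em 590 nm) after 16-24 h more. MIC = lowest concentration giving ≥90% fluorescence drop versus bacteria-only controls; mean of two runs. RMP and INH positive controls.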

Vero = test: Cytotoxicity against african green monkey Vero cells after 72 hrs by Cell titer assay; assay type: cell-based, Chlorocebus sabaeus
How it was run: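 Vero CCL-81 cells, log phase. Samples from 12.8 mM DMSO stocks in geometric 3-fold dilutions in MEM with 10% FBS, 25 mM HEPES, 0.2% NaHCO₃ and 2 mM glutamine; DMSO ≤1% v/v final. Run in duplicate, 72 h at 37 °C, 5% CO₂. Viability by CellTiter 96 aqueous assay, absorbance 490 nm; IC50 from curve fitting.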

[3] = system: Mycobacterium tuberculosis; test: Ratio of MIC for non replicating persistent form of Mycobacterium tuberculosis H37Rv ATCC 27294 by LORA to MIC for replicating form of Mycobacterium tuberculosis H37Rv ATCC 27294 by microplate alamar blue assay; assay type: functional
[4] = system: Mycobacterium tuberculosis; test: Antitubercular activity against non replicating persistent form of Mycobacterium tuberculosis; assay type: functional; how it was run: as §1
[5] = system: Mycobacterium tuberculosis; test: Antitubercular activity against replicating form of Mycobacterium tuberculosis; assay type: functional; how it was run: as §2
[6] = system: Mycobacterium tuberculosis; test: Antitubercular activity against Mycobacterium tuberculosis; assay type: functional; how it was run: as §2
[7] = Chlorocebus sabaeus, Vero, 72 h

SMILES | MIC [1] [µM] | MIC [2] [µM] | IC50 (Vero; [7]) [µM] | further results
CCOC(=O)c1cc(COc2cc(C(F)(F)F)nc3c(Cl)cccc23)on1 | 49.3 (≈ 19.8 µg/mL) | 62.9 (≈ 25.2 µg/mL) |  | 
CCOC(=O)c1cc(COc2cc(C(F)(F)F)nc3c(F)cccc23)on1 | 39 (≈ 15 µg/mL) | 11.3 (≈ 4.34 µg/mL) | > 128 | 
CCOC(=O)c1cc(COc2cc(C(F)(F)F)nc3cc(Cl)cc(Cl)c23)on1 | 3.7 (≈ 1.61 µg/mL) | 1.9 (≈ 0.827 µg/mL) | > 128 | 
CCOC(=O)c1cc(COc2ccnc3cc(Cl)ccc23)on1 | 99.7 (≈ 33.2 µg/mL) | 3.8 (≈ 1.26 µg/mL) | > 128 | Ratio [3]: 25
CCOC(=O)c1cc(COc2ccnc3cc(C(F)(F)F)ccc23)on1 | 81.9 (≈ 30 µg/mL) | 3.3 (≈ 1.21 µg/mL) |  | Ratio [3]: 25
CCOC(=O)c1cc(-c2cccc(Oc3cc(C(F)(F)F)nc4ccccc34)c2)on1 | 3.7 (≈ 1.58 µg/mL) | 0.95 (≈ 0.407 µg/mL) | > 128 | 
CCOC(=O)c1cc(COc2cc(C(F)(F)F)nc3c(C(F)(F)F)cccc23)on1 | 12.2 (≈ 5.3 µg/mL) | 0.9 (≈ 0.391 µg/mL) | > 128 | MIC [4]: 12.2 µM (≈ 5.3 µg/mL); MIC [5]: 0.9 µM (≈ 0.391 µg/mL)
CCOC(=O)c1cc(COc2ccnc3ccccc23)on1 | 13.2 (≈ 3.94 µg/mL) | 25.1 (≈ 7.49 µg/mL) | > 128 | 
CCOC(=O)c1cc(COc2cc(C(F)(F)F)nc3c(C)cccc23)on1 | 10.4 (≈ 3.96 µg/mL) | 1.8 (≈ 0.685 µg/mL) | > 128 | 
CCOC(=O)c1cc(COc2cc(C(F)(F)F)nc3c(C(F)(F)F)cc(OC)cc23)on1 |  | 66.1 (≈ 30.7 µg/mL) | > 128 | 
CCOC(=O)c1cc(COc2cc(C(=O)OCC)nc3ccccc23)on1 | 15.7 (≈ 5.81 µg/mL) | 7.9 (≈ 2.93 µg/mL) | > 128 | 
CCOC(=O)c1cc(Cn2ccc(=O)c3ccc(C(F)(F)F)cc32)on1 |  | > 128 |  | 
CCOC(=O)c1cc(COc2cc(C(F)(F)F)nc3ccccc23)on1 | 25.1 (≈ 9.19 µg/mL) | 3.2 (≈ 1.17 µg/mL) | > 128 | 
CCOC(=O)c1cc(COc2cc(C(F)(F)F)nc3cccc(C(F)(F)F)c23)on1 |  | 3.8 (≈ 1.65 µg/mL) | > 128 | 
CCOC(=O)c1cc(COc2cc(C(F)(F)F)nc3cc(C(F)(F)F)cc(C(F)(F)F)c23)on1 | 10 (≈ 5.02 µg/mL) | 0.77 (≈ 0.387 µg/mL) | > 128 | 
CCOC(=O)c1cc(COc2cc(C(F)(F)F)nc3c(C(F)(F)F)cccc23)no1 |  | 3.6 (≈ 1.56 µg/mL) | > 128 | 
CCOC(=O)c1nc(COc2cc(C(F)(F)F)nc3c(C(F)(F)F)cccc23)cs1 |  | 16.5 (≈ 7.43 µg/mL) | > 128 | 
CCOC(=O)c1ccc(COc2cc(C(F)(F)F)nc3c(C(F)(F)F)cccc23)o1 |  | > 128 | 118 | 

SMILES | MIC [1] [µM] | MIC [2] [µM] | IC50 (Vero; [7]) [µM] | further results
CCC(=O)c1cc(COc2cc(C(F)(F)F)nc3c(C(F)(F)F)cccc23)on1 |  | 27.4 (≈ 11.5 µg/mL) | 64.9 | 
CCOC(=O)c1ccc(COc2cc(C(F)(F)F)nc3c(C(F)(F)F)cccc23)cc1 |  | > 128 | > 128 | 
O=[N+]([O-])c1ccc(COc2cc(C(F)(F)F)nc3c(C(F)(F)F)cccc23)o1 |  | 6.3 (≈ 2.56 µg/mL) | 15.4 | 
CCOC(=O)c1cc(COc2ccnc3c(C(F)(F)F)cccc23)on1 | 56.6 (≈ 20.7 µg/mL) | 10.6 (≈ 3.88 µg/mL) | > 128 | 
CCOC(=O)c1cc(COc2cc(C(F)(F)F)nc3c(F)ccc(F)c23)on1 | 52.8 (≈ 21.2 µg/mL) | 41.2 (≈ 16.6 µg/mL) |  | 
CCOC(=O)c1cc(COc2cc(C(F)(F)F)nc3c(OC(F)(F)F)cccc23)on1 | 7 (≈ 3.15 µg/mL) | 2.6 (≈ 1.17 µg/mL) | > 128 | 
CCOC(=O)c1cc(COc2cc(C(F)(F)F)nc3c(F)cc(F)cc23)on1 |  | 14.6 (≈ 5.87 µg/mL) |  | 
CCOC(=O)c1cc(CCOc2cc(C(F)(F)F)nc3c(C(F)(F)F)cccc23)on1 | 9.9 (≈ 4.44 µg/mL) | 3.4 (≈ 1.52 µg/mL) | > 128 | 
CCOC(=O)c1cc(COc2cc(C(F)(F)F)nc3cc(C(F)(F)F)ccc23)on1 |  | 1.3 (≈ 0.565 µg/mL) | > 128 | 
CCOC(=O)c1cc(COc2cc(C(F)(F)F)nc3ccc(C(F)(F)F)cc23)on1 | 7.6 (≈ 3.3 µg/mL) | 3.7 (≈ 1.61 µg/mL) | > 128 | Ratio [3]: 2
CCOC(=O)C1=NOC(COc2cc(C(F)(F)F)nc3c(C(F)(F)F)cccc23)C1 (configuration not stated) |  | 22.2 (≈ 9.69 µg/mL) | > 128 | 
FC(F)(F)c1cc(OCc2nnn[nH]2)c2cccc(C(F)(F)F)c2n1 |  | > 128 |  | 
CCOC(=O)c1cccc(COc2cc(C(F)(F)F)nc3c(C(F)(F)F)cccc23)n1 |  | > 128 |  | 
CCOC(=O)c1coc(COc2cc(C(F)(F)F)nc3c(C(F)(F)F)cccc23)n1 |  | > 128 |  | 
NNC(=O)c1ccncc1 [ISONIAZID] | > 128 | 0.5 (≈ 0.0686 µg/mL) | > 128 | 
OC(c1cc(C(F)(F)F)nc2c(C(F)(F)F)cccc12)C1CCCCN1 (configuration not stated) [MEFLOQUINE] |  |  |  | MIC [6]: 13 µM (≈ 4.92 µg/mL)
CO[C@H]1/C=C/O[C@@]2(C)Oc3c(C)c(O)c4c(O)c(c(/C=N/N5CCN(C)CC5)c(O)c4c3C2=O)NC(=O)/C(C)=C\C=C\[C@H](C)[C@H](O)[C@@H](C)[C@@H](O)[C@@H](C)[C@H](OC(C)=O)[C@@H]1C [RIFAMPIN] | 1.9 (≈ 1.56 µg/mL) | 0.1 (≈ 0.0823 µg/mL) | 127 | IC50 (Vero; vero): 127 µM
CN[C@@H]1[C@H](O[C@H]2[C@H](O[C@H]3[C@H](O)[C@@H](O)[C@H](N=C(N)N)[C@@H](O)[C@@H]3N=C(N)N)O[C@@H](C)[C@]2(O)C=O)O[C@@H](CO)[C@H](O)[C@H]1O [STREPTOMYCIN] |  | 0.3 (≈ 0.174 µg/mL) |  | 
